Measurements reported in publication PMC3756490 (Journal of medicinal chemistry, 2012).

What was measured:
[1] = test system: HIF transcriptional activity; experiment: HIF-dependent luciferase reporter assay in LN229-V6R cells under hypoxia; assay type: cell-based, human; settings: for inhibition of HIF-1 transcriptional activity (HRE-mediated luciferase) at 10 μM: one day
Summary of the method: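 LN229-V6R cells carry a stably integrated hypoxia/HIF-inducible luciferase reporter and were grown in DMEM with 10% serum. Cells were seeded at 3 × 10⁴ per well, held in normoxia (21% O₂, 5% CO₂) for 24 h, then given DMEM with 1% DMSO with or without test compound (2.5, 5.0, 10.0 μM). After 1 h at 37 °C, cells went to hypoxia (1% O₂) for 24 h. Cells were washed and lysed, and extract luminescence was read with luciferase substrate. Triplicates, expressed as % of untreated control.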

[2] = test system: LN229-Lux cells (constitutive luciferase reporter gene); experiment: constitutive luciferase reporter control assay in LN229-Lux cells; assay type: cell-based, human; settings: control for inhibition of luciferase per se
Summary of the method: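 LN229-Lux cells carry a constitutive luciferase reporter driven by a retroviral LTR promoter. They were grown in DMEM with 10% serum, seeded at 3 × 10⁴ per well and treated with test compound in 1% DMSO medium under normoxia. Lysates were read for luminescence with luciferase substrate. Values are % of untreated control extracts, in triplicates.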

LogP7.4 measurement = assay type: physicochemical; settings: pH 7.4; shake flask method (6a, 6g) or HPLC method (1, 6b-6f, 6h-6l)
Summary of the method: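 Shake-flask method (OECD 107): 1-octanol and 0.2 M phosphate buffer pH 7.4 were mutually presaturated by stirring for 24 h at room temperature. 1–2 mg test compound was partitioned between 2 mL each phase, in duplicate. The aqueous phase was quantified by HPLC at 254 nm against standard curves. HPLC method (OECD 117): C₁₈ column with methanol:water:triethylamine 70:30:0.1 at 2 mL/min, calibrated with the shake-flask compounds, aniline, benzene, toluene and chlorobenzene.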

[3] = metabolic stability in mouse liver homogenate; assay type: in vitro ADME; settings: mouse liver homogenate in PBS (1:2 w/v), pH 7.4
Summary of the method: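 Test compound (20 μM) was incubated at 37 °C with shaking in fresh mouse liver homogenate in PBS pH 7.4 (1/2 w/v). At set times, samples were extracted with acetonitrile, dried and reconstituted in mobile phase. They were quantified by reverse-phase C₈ HPLC with photodiode-array detection, using α-naphthoflavone (2 μM) as internal standard and standard curves linear over 1–50 μM. Run in triplicate.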

HIF-1α = HIF-1α protein levels in LN229-V6R cells under hypoxia by western blot; assay type: cell-based, human; settings: 3-100 μM, hypoxia 24 hours
Summary of the method: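 LN229-V6R cells (2 × 10⁵) were seeded in 35 mm dishes and kept under normoxia for 24 h. Fresh DMEM with 1% DMSO and test compound (3, 6, 12, 25, 50 or 100 μM) was added, then 1 h at 37 °C in normoxia, then 24 h in hypoxia (1% O₂). Lysates in SDS loading buffer were run on a 4–12.5% gradient gel and blotted with anti-HIF-1α (1:500) and anti-β-actin (1:3,000), with HRP/ECL detection. Each blot was done at least twice.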

Row | Structure (SMILES) | logP7.4 (LogP7.4 measurement) | luciferase activity in LN229-Lux cells (constitutive reporter) [2] | inhibition of HIF-1 transcriptional activity (HRE-mediated luciferase) at 10 μM [1] | other results
1 | CO[C@H]1/C=C\C=C(/C)C(=O)NC2=CC(=O)C(NCCN(C)C)=C(C[C@@H](C)C[C@H](OC)[C@H](O)[C@@H](C)/C=C(\C)[C@@H]1OC(N)=O)C2=O [Compound 17-DMAG, reference compound] | – | inhibited both reporter cell lines | – | luciferase activity in LN229-V6R cells (qualitative) [1]: inhibited both reporter cell lines
2 | CC(C)N(Cc1ccc2c(c1)C=CC(C)(C)O2)S(=O)(=O)c1ccccn1 [Compound 6a, N-[(2,2-dimethyl-2H-chromen-6-yl)methyl]-N-(propan-2-yl)pyridine-2-sulfonamide] | – | – | completely | –
3 | COc1cc(CN(C(C)C)S(=O)(=O)c2ccccn2)cc2c1OC(C)(C)C=C2 [Compound 6g, N-[(8-methoxy-2,2-dimethyl-2H-chromen-6-yl)methyl]-N-(propan-2-yl)pyridine-2-sulfonamide] | 1.2 ∼ 1.3 | – | 60 ∼ 80% | –
4 | COc1ccc(S(=O)(=O)N(Cc2ccc3c(c2)C=CC(C)(C)O3)c2ccccc2)cc1OC [Compound 1, 3,4-dimethoxy-N-[(2,2-dimethyl-2H-chromene-6-yl)methyl]-N-phenylbenzenesulfonamide] | – | reduced luciferase activity only in LN229-V6R cells under hypoxia | – | –

Further lines, with some results ahead:

Row | logP7.4 (LogP7.4 measurement) | Structure (SMILES) | luciferase activity in LN229-Lux cells (constitutive reporter) [2] | inhibition of HIF-1 transcriptional activity (HRE-mediated luciferase) at 10 μM [1] | other results
5 | 1.2 ∼ 1.3 | CC(C)CN(Cc1cc(O)c2c(c1)C=CC(C)(C)O2)S(=O)(=O)c1ccncc1 [Compound 6l, N-[(8-hydroxy-2,2-dimethyl-2H-chromen-6-yl)methyl]-N-(2-methylpropan-1-yl)pyridine-4-sulfonamide] | – | 60 ∼ 80% | half-life at 20 μM [3]: 13 to 20 h; concentration from which HIF-1α levels decreased dose-dependently (HIF-1α): 25 µM
6 | 1.2 ∼ 1.3 | CC(C)CN(Cc1cc(O)c2c(c1)C=CC(C)(C)O2)S(=O)(=O)c1ccccn1 [Compound 6h, N-[(8-hydroxy-2,2-dimethyl-2H-chromen-6-yl)methyl]-N-(2-methylpropan-1-yl)pyridine-2-sulfonamide] | – | – | –
